Values after ≈ are worked out from the molar mass of the structure shown.
Experiments:
Assay type in all cases: functional
[1] = tested on: Vesicular stomatitis virus; experiment: Inhibition of Vesicular stomatitis virus induced cytopathicity in Vero cells.
Procedure, shortened: (§1)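 Vesicular stomatitis virus was inoculated at 100 CCID50 (100× the dose infecting 50% of cells) in each cell type: human embryonic skin-muscle fibroblasts, LR-strain trisomy-21 fibroblasts, HEp-2, CV-1, BS-C-1, Balb/3T3, RK13, human kidney, HeLa and Vero. CPE was read at 1–2 days in every cell type, once complete in untreated infected controls. The MIC is the concentration giving a 50% reduction in cytopathogenicity.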

[2] = tested on: Vesicular stomatitis virus; experiment: Inhibition of Vesicular stomatitis virus induced cytopathicity in E6SM cells.; procedure, shortened: as §1
Human respirovirus 3 = experiment: Inhibition of parainfluenza virus-3 induced cytopathicity in vero cells.
Coxsackievirus B4 = experiment: Inhibition of Coxsackie B4 virus induced cytopathicity in HeLa cells.; conditions: Enterovirus B
HK = experiment: Minimum inhibitory concentration which is required to reduce virus-induced cytopathogenicity by 50% against Vesicular stomatitis virus in human kidney,; procedure, shortened: as §1
HeLa = experiment: Cytotoxic concentration against HeLa cells.; conditions: Homo sapiens
Procedure, shortened: (§2)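 Uninfected cells were incubated with compound for the same duration as the matching antiviral assay. The minimum cytotoxic concentration is the lowest one causing a microscopically detectable change in normal cell morphology.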

Human alphaherpesvirus 1 = experiment: Inhibition of HSV-1 induced cytopathicity in PRK cells.
Vaccinia virus = experiment: Inhibition of Vaccinia virus induced cytopathicity in PRK cells.; conditions: Orthopoxvirus vaccinia
[3] = tested on: Vesicular stomatitis virus; experiment: Inhibition of Vesicular stomatitis virus induced cytopathicity in CV-1 cells.; procedure, shortened: as §1
[4] = tested on: Vesicular stomatitis virus; experiment: Inhibition of Vesicular stomatitis virus induced cytopathicity in PRK cells.
Vero = experiment: Cytotoxic concentration against Vero cells.; conditions: Chlorocebus sabaeus; procedure, shortened: as §2
[5] = tested on: Vesicular stomatitis virus; experiment: Inhibition of Vesicular stomatitis virus induced cytopathicity in BS-C-1 cells.; procedure, shortened: as §1
[6] = tested on: Vesicular stomatitis virus; experiment: Inhibition of Vesicular stomatitis virus induced cytopathicity in RK13 cells.; procedure, shortened: as §1
Poliovirus 1 = experiment: Inhibition of polio virus 1 induced cytopathicity in HeLa cells.; conditions: Enterovirus C
Measles morbillivirus = experiment: Inhibition of Measles virus induced cytopathicity in vero cells.
[7] = tested on: Vesicular stomatitis virus; experiment: Inhibition of Vesicular stomatitis virus induced cytopathicity in HEp-2 cells.; procedure, shortened: as §1
PRK = experiment: Cytotoxic concentration against PRK cells.; conditions: Oryctolagus cuniculus; procedure, shortened: as §2
[8] = tested on: Mammalian orthoreovirus 1; experiment: Inhibition of Reo virus-1 induced cytopathicity in vero cells.
[9] = tested on: Vesicular stomatitis virus; experiment: Inhibition of Vesicular stomatitis virus induced cytopathicity in HeLa cells.; procedure, shortened: as §1
[10] = tested on: Vesicular stomatitis virus; experiment: Inhibition of Vesicular stomatitis virus induced cytopathicity in T-21 cells.; procedure, shortened: as §1
[11] = tested on: Vesicular stomatitis virus; experiment: Inhibition of Vesicular stomatitis virus induced cytopathicity in BALB/3T3 cells.; conditions: in Mus musculus; procedure, shortened: as §1
Sindbis virus = experiment: Inhibition of Sindbis virus induced cytopathicity in vero cells.
Oryctolagus cuniculus [12] = species on record: Oryctolagus cuniculus; experiment: Inhibitory effects on DNA, RNA, and Protein synthesis in rabbit kidney cells was evaluated for incorporation of [5-3H]-Urd; conditions: read-out: ID50 (the source's name)
Oryctolagus cuniculus [13] = species on record: Oryctolagus cuniculus; experiment: Inhibitory effects on DNA, RNA, and Protein synthesis in rabbit kidney cells was evaluated for incorporation of [4,5-3H]leucine; conditions: read-out: ID50 (the source's name)
Oryctolagus cuniculus [14] = species on record: Oryctolagus cuniculus; experiment: Inhibitory effects on DNA, RNA, and Protein synthesis in rabbit kidney cells was evaluated for incorporation of [methyl-3H]dThd]; conditions: read-out: ID50 (the source's name)

SMILES | MIC [1] [µg/mL] | MIC [2] [µg/mL] | MIC (Human respirovirus 3) [µg/mL] | MIC (Coxsackievirus B4) [µg/mL] | MIC (HK) [µg/mL] | MCC (HeLa) [µg/mL] | MIC (Human alphaherpesvirus 1) [µg/mL] | MIC (Vaccinia virus) [µg/mL] | MIC [3] [µg/mL] | MIC [4] [µg/mL] | MCC (Vero) [µg/mL] | MIC [5] [µg/mL] | MIC [6] [µg/mL] | MIC (Poliovirus 1) [µg/mL] | MIC (Measles morbillivirus) [µg/mL] | MIC [7] [µg/mL] | MCC (PRK) [µg/mL] | MIC [8] [µg/mL] | MIC [9] [µg/mL] | MIC [10] [µg/mL] | also measured
CC(C)OC(=O)C(O)Cn1cnc2c(N)ncnc21 (centres undefined) | 200 (≈ 754 µM) | 3 (≈ 11.3 µM) | 70 (≈ 264 µM) | > 400 | 300 (≈ 1130 µM) | > 400 | > 400 | 3 (≈ 11.3 µM) | > 400 | 3 (≈ 11.3 µM) | > 400 | > 400 | 1 (≈ 3.77 µM) | > 400 | 150 (≈ 565 µM) | 7 (≈ 26.4 µM) | > 400 | 40 (≈ 151 µM) | 30 (≈ 113 µM) | 1 (≈ 3.77 µM) | MIC [11]: > 400 µg/mL; MIC (Sindbis virus): > 400 µg/mL
CC(C)(C)OC(=O)C(O)Cn1cnc2c(N)ncnc21 (centres undefined) | > 400 | 150 (≈ 537 µM) | 150 (≈ 537 µM) | > 400 | > 400 | > 400 | > 400 | 150 (≈ 537 µM) | > 400 | 150 (≈ 537 µM) | > 400 | > 400 | 30 (≈ 107 µM) | > 400 | 150 (≈ 537 µM) | 40 (≈ 143 µM) | > 400 | 150 (≈ 537 µM) | 150 (≈ 537 µM) | 15 (≈ 53.7 µM) | MIC [11]: > 400 µg/mL; MIC (Sindbis virus): > 400 µg/mL
COCCOC(=O)C(O)Cn1cnc2c(N)ncnc21 (centres undefined) | 300 (≈ 1070 µM) | 7 (≈ 24.9 µM) | 300 (≈ 1070 µM) | > 400 | > 400 | > 400 | > 400 | 30 (≈ 107 µM) | > 400 | 7 (≈ 24.9 µM) | > 400 | > 400 | 70 (≈ 249 µM) | > 400 | 400 (≈ 1420 µM) | 7 (≈ 24.9 µM) | > 400 | 70 (≈ 249 µM) | 20 (≈ 71.1 µM) | 15 (≈ 53.3 µM) | MIC [11]: > 400 µg/mL; MIC (Sindbis virus): > 400 µg/mL
Nc1ncnc2c1ncn2C[C@H](O)CO [(S)-DHPA] | 200 (≈ 956 µM) | 15 (≈ 71.7 µM) | 20 (≈ 95.6 µM) | > 400 | 50 (≈ 239 µM) | > 400 | > 400 | 30 (≈ 143 µM) | > 400 | 15 (≈ 71.7 µM) | > 400 | > 400 | 150 (≈ 717 µM) | > 400 | 30 (≈ 143 µM) | 4 (≈ 19.1 µM) | > 400 | 200 (≈ 956 µM) | 30 (≈ 143 µM) | 20 (≈ 95.6 µM) | IC50 (Oryctolagus cuniculus [12]): > 400 µg/mL; IC50 (Oryctolagus cuniculus [13]): > 400 µg/mL; IC50 (Oryctolagus cuniculus [14]): > 326 µg/mL; MIC [11]: > 400 µg/mL; MIC (Sindbis virus): > 400 µg/mL
Nc1ncnc2c1ncn2CC(O)C(=O)OCc1ccco1 (centres undefined) | > 40 | 40 (≈ 132 µM) | 15 (≈ 49.5 µM) | > 40 | > 40 | 40 | > 40 | 10 (≈ 33 µM) | > 40 | 15 (≈ 49.5 µM) | 40 | > 40 | > 40 | > 40 | > 40 | 4 (≈ 13.2 µM) | 40 | 30 (≈ 98.9 µM) | 7 (≈ 23.1 µM) | 7 (≈ 23.1 µM) | MIC [11]: > 40 µg/mL; MIC (Sindbis virus): > 40 µg/mL
CC(C)COC(=O)C(O)Cn1cnc2c(N)ncnc21 (centres undefined) | 30 (≈ 107 µM) | 5 (≈ 17.9 µM) | 20 (≈ 71.6 µM) | > 400 | 20 (≈ 71.6 µM) | > 400 | > 400 | 3 (≈ 10.7 µM) | 200 (≈ 716 µM) | 1 (≈ 3.58 µM) | > 400 | 100 (≈ 358 µM) | 30 (≈ 107 µM) | > 400 | 40 (≈ 143 µM) | 1 (≈ 3.58 µM) | > 400 | 150 (≈ 537 µM) | 10 (≈ 35.8 µM) | 1 (≈ 3.58 µM) | IC50 (Oryctolagus cuniculus [12]): 34 µg/mL (≈ 122 µM); IC50 (Oryctolagus cuniculus [13]): > 277 µg/mL; IC50 (Oryctolagus cuniculus [14]): 242 µg/mL (≈ 866 µM); MIC [11]: 300 µg/mL (≈ 1070 µM); MIC (Sindbis virus): > 400 µg/mL
Nc1ncnc2c1ncn2CC(O)C(=O)OCCO (centres undefined) | 150 (≈ 561 µM) | 70 (≈ 262 µM) | > 200 | > 400 | 200 (≈ 748 µM) | > 400 | > 400 | 70 (≈ 262 µM) | > 400 | 30 (≈ 112 µM) | > 400 | > 400 | 100 (≈ 374 µM) | > 400 | 30 (≈ 112 µM) | 3 (≈ 11.2 µM) | > 400 | > 200 | 70 (≈ 262 µM) | 30 (≈ 112 µM) | IC50 (Oryctolagus cuniculus [12]): > 400 µg/mL; IC50 (Oryctolagus cuniculus [13]): > 400 µg/mL; IC50 (Oryctolagus cuniculus [14]): > 314 µg/mL; MIC [11]: > 400 µg/mL; MIC (Sindbis virus): > 400 µg/mL
CCOC(=O)C(O)Cn1cnc2c(N)ncnc21 (centres undefined) | 400 (≈ 1590 µM) | 7 (≈ 27.9 µM) | 20 (≈ 79.6 µM) | > 400 | 200 (≈ 796 µM) | > 400 | > 400 | 3 (≈ 11.9 µM) | > 400 | 1 (≈ 3.98 µM) | > 400 | > 400 | 2 (≈ 7.96 µM) | > 400 | 20 (≈ 79.6 µM) | 7 (≈ 27.9 µM) | > 400 | 40 (≈ 159 µM) | 4 (≈ 15.9 µM) | 1 (≈ 3.98 µM) | MIC [11]: > 400 µg/mL; MIC (Sindbis virus): > 400 µg/mL
CC(C)CCOC(=O)C(O)Cn1cnc2c(N)ncnc21 (centres undefined) | 15 (≈ 51.1 µM) | 2 (≈ 6.82 µM) | > 200 | > 400 | 10 (≈ 34.1 µM) | 400 | > 400 | 10 (≈ 34.1 µM) | 200 (≈ 682 µM) | 3 (≈ 10.2 µM) | 400 | 70 (≈ 239 µM) | 100 (≈ 341 µM) | > 400 | 12 (≈ 40.9 µM) | 1 (≈ 3.41 µM) | 400 | 30 (≈ 102 µM) | 3 (≈ 10.2 µM) | 1 (≈ 3.41 µM) | IC50 (Oryctolagus cuniculus [12]): 29 µg/mL (≈ 98.9 µM); IC50 (Oryctolagus cuniculus [13]): 228 µg/mL (≈ 777 µM); IC50 (Oryctolagus cuniculus [14]): 114 µg/mL (≈ 389 µM); MIC [11]: 200 µg/mL (≈ 682 µM); MIC (Sindbis virus): 200 µg/mL (≈ 682 µM)
CCCCOC(=O)C(O)Cn1cnc2c(N)ncnc21 (centres undefined) | 30 (≈ 107 µM) | 7 (≈ 25.1 µM) | 70 (≈ 251 µM) | > 400 | 50 (≈ 179 µM) | 400 | > 200 | 3 (≈ 10.7 µM) | 300 (≈ 1070 µM) | 3 (≈ 10.7 µM) | 200 | 150 (≈ 537 µM) | 100 (≈ 358 µM) | > 400 | 25 (≈ 89.5 µM) | 2 (≈ 7.16 µM) | 200 | 150 (≈ 537 µM) | 15 (≈ 53.7 µM) | 2 (≈ 7.16 µM) | IC50 (Oryctolagus cuniculus [12]): 102 µg/mL (≈ 365 µM); IC50 (Oryctolagus cuniculus [13]): > 381 µg/mL; IC50 (Oryctolagus cuniculus [14]): > 253 µg/mL; MIC [11]: 200 µg/mL (≈ 716 µM); MIC (Sindbis virus): 150 µg/mL (≈ 537 µM)
CCC(C)OC(=O)C(O)Cn1cnc2c(N)ncnc21 (centres undefined) | 150 (≈ 537 µM) | 1 (≈ 3.58 µM) | 200 (≈ 716 µM) | > 400 | > 400 | > 400 | > 400 | 3 (≈ 10.7 µM) | > 400 | 1 (≈ 3.58 µM) | > 400 | > 400 | 15 (≈ 53.7 µM) | > 400 | 40 (≈ 143 µM) | 7 (≈ 25.1 µM) | > 400 | 70 (≈ 251 µM) | 30 (≈ 107 µM) | 1 (≈ 3.58 µM) | MIC [11]: > 400 µg/mL; MIC (Sindbis virus): 300 µg/mL (≈ 1070 µM)
Nc1ncnc2c1ncn2CC(O)C(=O)OC1CCCCC1 (centres undefined) | > 100 | 7 (≈ 22.9 µM) | > 40 | > 100 | > 200 | 100 | 100 (≈ 328 µM) | 3 (≈ 9.83 µM) | > 200 | 1 (≈ 3.28 µM) | 100 | 40 (≈ 131 µM) | 70 (≈ 229 µM) | > 100 | 15 (≈ 49.1 µM) | 2 (≈ 6.55 µM) | 100 | 7 (≈ 22.9 µM) | 30 (≈ 98.3 µM) | 1 (≈ 3.28 µM) | MIC [11]: 70 µg/mL (≈ 229 µM); MIC (Sindbis virus): > 100 µg/mL
